We go through twelve compounds from ChEMBL document CHEMBL1122121, “Synthesis and biological activity of 5'-substituted 5-fluoropyrimidine nucleosides” (J Med Chem, 1982).

Assay [1] has as its system CCRF-CEM. Description: Concentration required for the 50% inhibition of growth of CCRF-CEM human leukemia cells in culture. In kind it is functional, cell-based. The procedure, abridged:
(§1)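 10^5 mycoplasma-free L1210 or CCRF-CEM cells grown 48 h in RPMI 1640 with 10% fetal calf serum containing compound, then counted. Value is concentration giving 50% growth inhibition. Compounds were purified by preparative TLC until no FUrd was detectable by HPLC. Highest concentration noted was 10^-4 M.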

In assay [2] the test system is Mus musculus. Put plainly: Mortality rate was measured at a dose of 150 mg/kg. In kind it is functional. The procedure, abridged:
(§2)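 Female DBA/2 mice (18–22 g), groups of five, implanted ip on day 0 with 10^5 L1210 leukemia cells. Compound dissolved in PBS and given ip daily on days 1–5 (q.d. 1–5). Controls received PBS. Mice were weighed on days 1 and 7. Read-outs were mean mortality and percent increase in life span.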

For assay [3], the system named is L1210. Description: Antitumor activity against L1210 leukemia cells in mice at a dose of 250 mg/kg (ip) expressed as change in the body weight after 7 days. In kind it is functional, Mus musculus. Put shortly: (§3)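 Female DBA/2 mice (18–22 g), groups of five, implanted ip with 10^5 L1210 cells on day 0. Compound in PBS given ip (0.2 mL) once daily days 1–5. Controls got PBS. Mice weighed on days 1 and 7. Weight change expressed as percentage of initial weight.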

Assay [4] has as its system Mus musculus. Description: Mortality rate was measured at a dose of 250 mg/kg. In kind it is functional. Put shortly: as §2
For assay [5], the system named is Mus musculus. Put plainly: Percent increase in life span(ILS) was measured in mice at a dose of 250 mg/kg. In kind it is functional. The procedure, abridged: as §2
Assay [6] deals with L1210. Description: Antitumor activity against L1210 leukemia cells in mice at a dose of 100 mg/kg (ip) expressed as change in the body weight after 7 days. In kind it is functional, Mus musculus. Put shortly:
as §3

Assay [7] concerns L1210. Description: Concentration required for the 50% inhibition of growth of L1210 mouse leukemia cells in culture. In kind it is functional, cell-based. The procedure, abridged: as §1
Assay [8] has as its system Mus musculus. Description: Percent increase in life span(ILS) was measured in mice at a dose of 100 mg/kg. In kind it is functional. Put shortly: as §2
Assay [9] deals with Mus musculus. Put plainly: Percent increase in life span(ILS) was measured in mice at a dose of 150 mg/kg. In kind it is functional. The procedure, abridged:
as §2

The test system of assay [10] is L1210. Put plainly: Antitumor activity against L1210 leukemia cells in mice at a dose of 150 mg/kg (ip) expressed as change in the body weight after 7 days. In kind it is functional, Mus musculus. Put shortly: as §3
The test system of assay [11] is Mus musculus. Description: Mortality rate was measured at a dose of 100 mg/kg. In kind it is functional. Put shortly: as §2
The subject of assay [12] is L1210. Put plainly: Concentration required for the 50% inhibition of growth of L1210 mouse leukemia cells in culture; No growth inhibition was observed at a concentration of 10^-4 M. In kind it is functional, cell-based. The procedure, abridged: as §1
The subject of assay [13] is CCRF-CEM. Put plainly: Concentration required for the 50% inhibition of growth of CCRF-CEM human leukemia cells in culture; No growth inhibition was observed at a concentration of 10^-4 M. In kind it is functional, cell-based. The procedure, abridged:
as §1

Usually IC50 stands for the concentration that gives 50% inhibition. For orientation: ILS means how much longer treated animals lived than controls. A higher ILS goes with much gain in survival. As for `NC[C@H]1OC(n2cc(F)c(=O)[nH]c2=O)[C@H](O)[C@@H]1O` (some centres not stated), the IC50 in the assay on CCRF-CEM [1] was found to be 49 µM; in the assay with L1210 [7] it was 8.7 µM. Further, the “Mean day of death” value is 12.8 days with Mus musculus [2] and 13.6 days in the assay with Mus musculus [4]. In addition, the figures for the “Change of body weight” value with L1210 [3], with L1210 [6] and in the assay on L1210 [10] were -0.9%, 1.8% and -5.5%, respectively. Further, the ILS at 250 mg/kg with Mus musculus [5] was determined as 28%. This compound came in with an ILS at 100 mg/kg in the assay on Mus musculus [8] of 17%. This compound also showed an ILS at 150 mg/kg in the assay on Mus musculus [9] of 19%. For the same compound, in the assay on Mus musculus [11], the Mean survival time is 12.4 days.
Consider `O=c1[nH]c(=O)n([C@@H]2O[C@H](CO)[C@@H](O)[C@H]2O)cc1F` [5-FLUOROURIDINE], for which the IC50 in the assay on CCRF-CEM [1] turned out to be 0.05 µM; with L1210 [7] it was 0.005 µM.
`O=c1[nH]c(=O)n(C2O[C@H](CBr)[C@@H](O)[C@H]2O)cc1F` (some centres not stated): the IC50 came out at 3.1 µM in the assay on CCRF-CEM [1] and 0.8 µM with L1210 [7]. For the same compound, the figures for the “Mean day of death” value in the assay with Mus musculus [2] and with Mus musculus [4] were 15 days and 14.2 days, respectively. The “Change of body weight” value is recorded as -1.8% in the assay on L1210 [3] and 1.7% in the assay on L1210 [6]. This compound also returned an ILS at 250 mg/kg with Mus musculus [5] of 34%. Further, in the assay on Mus musculus [8], the ILS at 100 mg/kg was 34%. This compound also had an ILS at 150 mg/kg in the assay on Mus musculus [9] of 41%. The compound further returned a Mean survival time in the assay with Mus musculus [11] of 14.2 days.
Regarding `C[C@H]1O[C@@H](n2cc(F)c(=O)[nH]c2=O)[C@H](O)[C@@H]1O` [DOXIFLURIDINE], the values for the IC50 in the assay on CCRF-CEM [1] and in the assay with L1210 [7] were 22 µM and 3.6 µM, respectively. In addition, the “Mean day of death” value in the assay on Mus musculus [2] amounted to 12 days; with Mus musculus [4] it was 12.8 days. The “Change of body weight” value in the assay on L1210 [3] worked out at 0%; in the assay with L1210 [6], 5.7%; with L1210 [10] it was 4.8%. This compound also displayed an ILS at 250 mg/kg with Mus musculus [5] of 20%. Also, the ILS at 100 mg/kg in the assay with Mus musculus [8] stood at 8%. This compound registered an ILS at 150 mg/kg with Mus musculus [9] of 13%. The compound further yielded a Mean survival time in the assay on Mus musculus [11] of 11.4 days.
`Cc1ccc(S(=O)(=O)OC[C@H]2OC(n3cc(F)c(=O)[nH]c3=O)[C@H](O)[C@@H]2O)cc1` (some centres not stated): the results for the IC50 with CCRF-CEM [1] and in the assay on L1210 [7] were 1.8 µM and 0.46 µM, respectively.
On to `O=c1[nH]c(=O)n(C2O[C@H](CI)[C@@H](O)[C@H]2O)cc1F` (some centres not stated), for which the IC50 in the assay on CCRF-CEM [1] is 27 µM; with L1210 [7] it was 5 µM. In addition, in the assay on L1210 [6], the “Change of body weight” value is listed as 0%.
`[N-]=[N+]=NC[C@H]1OC(n2cc(F)c(=O)[nH]c2=O)[C@H](O)[C@@H]1O` (some centres not stated): the figures for the IC50 in the assay with CCRF-CEM [1] and in the assay on L1210 [7] were 350 µM and 170 µM, respectively.
As to `O=c1[nH]c(=O)n(C2O[C@H](CF)[C@@H](O)[C@H]2O)cc1F` (some centres not stated), the IC50 in the assay on CCRF-CEM [1] worked out at 140 µM; in the assay with L1210 [7] it was 29 µM. Also, the entries for the “Mean day of death” value in the assay on Mus musculus [2] and in the assay with Mus musculus [4] were 13.8 days and 16.8 days, respectively. Further, the “Change of body weight” value was 2.3% in the assay with L1210 [3], -5.6% in the assay on L1210 [6] and 0.9% in the assay with L1210 [10]. This compound displayed an ILS at 250 mg/kg in the assay with Mus musculus [5] of 58%. In addition, the ILS at 100 mg/kg with Mus musculus [8] was 32%. In the assay with Mus musculus [9], this compound returned an ILS at 150 mg/kg of 30%. In addition, the Mean survival time with Mus musculus [11] is 14 days.
In the case of `O=c1[nH]cc(F)c(=O)[nH]1` [FLUOROURACIL], the IC50 with CCRF-CEM [1] is 5 µM; in the assay with L1210 [7], 0.5 µM.
Consider `O=c1[nH]c(=O)n(C2O[C@H](CCl)[C@@H](O)[C@H]2O)cc1F` (some centres not stated), for which the “Mean day of death” value with Mus musculus [2] amounted to 16 days; in the assay on Mus musculus [4], 17.4 days. For the same compound, the “Change of body weight” value is -4.6% in the assay with L1210 [3], -0.8% with L1210 [6] and -3.5% with L1210 [10]. The same compound returned an ILS at 250 mg/kg with Mus musculus [5] of 64%. In the assay with L1210 [7], this compound had an IC50 of 3.4 µM. This compound also registered an increase in lifespan (ILS) at 100 mg/kg in the assay on Mus musculus [8] of 47%. In the assay with Mus musculus [9], this compound gave an increase in life span (ILS) at 150 mg/kg of 51%. In the assay with Mus musculus [11], this compound came in with a Mean survival time of 15.6 days.
With `O=c1[nH]c(=O)n(C2O[C@H](CO[N+](=O)[O-])[C@@H](O)[C@H]2O)cc1F` (some centres not stated), the 50% inhibitory concentration (IC50) result with L1210 [12] and with CCRF-CEM [13] was “No inhibition” throughout.
Regarding `CS(=O)(=O)OC[C@H]1OC(n2cc(F)c(=O)[nH]c2=O)[C@H](O)[C@@H]1O` (some centres not stated), the IC50 stood at 0.66 µM with CCRF-CEM [1] and 0.32 µM with L1210 [7]. The “Mean day of death” value was determined as 14.8 days in the assay with Mus musculus [2] and 16.8 days in the assay with Mus musculus [4]. Also, the “Change of body weight” value in the assay with L1210 [3] is -1.7%; in the assay on L1210 [6] it was 0%; with L1210 [10] it was 1.3%. The same compound gave an ILS at 250 mg/kg in the assay on Mus musculus [5] of 58%. The ILS at 100 mg/kg in the assay on Mus musculus [8] amounted to 26%. In the assay on Mus musculus [9], this compound gave an ILS at 150 mg/kg of 40%. For the same compound, in the assay on Mus musculus [11], the Mean survival time is 13.4 days.
